In ChEMBL document CHEMBL4513216, “Probing the Open Global Health Chemical Diversity Library for Multistage-Active Starting Points for Next-Generation Antimalarials” (ACS Infect Dis, 2020):

Test: Toxicity liver stage against HepG2, at 10uM
Type: cell-based
Parameters: test concentration 10 uM, cell line HepG2-A16-CD81EGFP
Conditions: human, HepG2-A16-CD81EGFP cells; read-out: INHIBITION
In short: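 Uninfected HepG2-A16-CD81EGFP cells, 3 × 10^3 per well, 1536-well, plated on prespotted compound at 10 μM final, parasite-free screening media added to match infected plates; puromycin 10 μM positive, DMSO 0.5% negative; run in parallel with 48 h PbLuc assay at 37 °C, 5% CO2; viability by CellTiter-Glo luminescence, normalized to controls.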

| SMILES | cytotoxicity at 10 µM [%] |
| --- | --- |
| c1csc(CN2Cc3[nH]nc(COCC4CC4)c3C2)c1 | 6.22 |
| Cc1ccc2c(n1)N(CC1CC1)CCN(C(=O)NC1CC1)C2 | -3.09 |
| COCC[C@]1(O)CCN(C(=O)c2cnn(C)c2)C[C@H]1C | 2.59 |
| CN(Cc1ccon1)C(=O)C1CC(=O)N(Cc2cccnc2)C1 (stereo unspecified) | -3.83 |
| O=c1n(Cc2ccc(C(F)(F)F)cc2)nc2ncccn12 | -4.06 |
| CC(NC(=O)CCCC(=O)c1cccs1)c1nnc2n1CCC2 (stereo unspecified) | -10.2 |
| O=C(NCCN1CCNC1=O)c1cc(-c2ccc(O)cc2)n[nH]1 | 6.27 |
| Cc1nc(CN2CCc3nn(C(C)C)c(=O)cc3C2)oc1C | -7.52 |
| O=C(NCc1cc2n(n1)CCCN(Cc1ccc(CO)o1)C2)C1CCC1 | 5.46 |
| Cn1ccc(C(=O)N2CCN(Cc3ccccc3F)CC2)cc1=O | -1.44 |
| Cc1cc(C)cc(N2CC(c3nnc(N)s3)CC2=O)c1 (stereo unspecified) | 4.29 |
| Cc1nc(C)n(CC2CN(CCCOc3ccccc3C)CCO2)n1 (stereo unspecified) | 5.63 |
| Cc1ccsc1CN(Cc1nc2c(cnn2C)c(=O)[nH]1)C(C)C | -7.27 |
| Cc1nc[nH]c1-c1nccn1CCN1CCCOC1=O | -2.32 |
| Cc1cc(C)n(CC2CCCCN2CCCS(=O)(=O)N(C)C)n1 (stereo unspecified) | 2.32 |
| CN1CCOCC2(CCCN(C(=O)c3ccc(-n4cccc4)cc3)C2)C1 (stereo unspecified) | -98 |
| Cc1cc(N(C)C)nc(C2CCCN2)n1 (stereo unspecified) | -11.1 |
| CCCC12CN3CC(CCC)(CN(C1)C3c1[nH]c(=O)[nH]c(=O)c1C)C2=O (stereo unspecified) | 4.17 |
| Cc1nc(CCN(C)C(=O)CCNC(=O)c2ccccc2F)no1 | 6.35 |
| c1ncn(CCNC2CCCN(Cc3noc(C4CC4)n3)C2)n1 (stereo unspecified) | -2.77 |
| c1cncc(CN2Cc3nccn3CC(Cn3cccn3)C2)c1 (stereo unspecified) | -102 |
| Cc1cc(C)nc(N2CCC(CNC(=O)c3ccccn3)CC2)n1 | -18.9 |
| CC(C)[C@@H]1CN(S(=O)(=O)Cc2ccccc2)C[C@H]1NS(=O)(=O)N(C)C | -0.625 |

| SMILES | cytotoxicity at 10 µM [%] |
| --- | --- |
| CC(C)N(CCNC(=O)c1n[nH]c2ccccc12)C(C)C | -42.8 |
| CCCNC(=O)C(C)NC(=O)CCc1ccccc1Br (stereo unspecified) | 14.5 |
| Cc1ccc(N2C[C@@H]3CN(Cc4ccsc4)CCO[C@@H]3C2)nn1 | 3.32 |
| CC(Cn1cccn1)NC(=O)Nc1nnc(C2CC2)s1 (stereo unspecified) | -1.71 |
| CC(C)C1CN(Cc2cnc(N(C)C)nc2)CCCN1CC1CC1 (stereo unspecified) | -6 |
| Cc1cc(NC(=O)C2CN(Cc3ccccc3)CCO2)ccn1 (stereo unspecified) | 54.9 |
| COCCn1cc(NCc2c[nH]nc2-c2ccc(OC)cc2)cn1 | 6.05 |
| Cn1nc(-c2ccc(F)cc2)cc1C(=O)NCCn1ccnc1 | 3.68 |
| CCC(CO)N(Cc1ccccn1)C(=O)c1ccc(F)c(F)c1 (stereo unspecified) | -0.273 |
| CCC(CC)c1nnc(NC(=O)NC(C)Cn2cccn2)s1 (stereo unspecified) | 3.91 |
| CC(C)OCCNC1(c2ccc(F)cc2)CCOCC1 | -4.78 |
| CCNC(=O)C1(Cc2cc(-c3ccccc3)no2)CCCN(C)C1 (stereo unspecified) | 5.31 |
| CCO[C@H]1CO[C@@]2(CCCN(C(=O)c3ccc(OC)c(F)c3)C2)C1 | 5.69 |
| Cc1nccn1[C@@H]1CC[C@@H](NC(=O)CCCn2cccn2)[C@H]1O | -6.28 |
| COC(=O)c1ccc(S(=O)(=O)NCC(O)c2sccc2C)cc1 (stereo unspecified) | 2.16 |
| CCn1cnnc1C1CCN(C(=O)c2ccc(Cl)s2)CC1 | -12.2 |
| Cn1ccc(C(=O)NCc2cccc(Cn3ccnc3)c2)cc1=O | 8.42 |
| CC(C)CNC(=O)NC(=O)C(C)Nc1cccc(CN2CCOC2=O)c1 (stereo unspecified) | -3.37 |
| CN1CCN(Cc2nc3c(s2)CCCC3)[C@H]2CS(=O)(=O)C[C@H]21 | 2.81 |
| CC(C)N(C)C(=O)C1CSCN1S(=O)(=O)c1cccs1 (stereo unspecified) | -5.96 |
| CC(=O)N1Cc2ccnn2CC(C(=O)NCc2cccnc2)C1 (stereo unspecified) | -97 |
| CCc1noc(C(C)N2CCN(CC(C)C)CC2)n1 (stereo unspecified) | -4.05 |
| CCc1ccc(NS(=O)(=O)c2cc3c(c(C(=O)O)c2)OCCO3)cc1 | -13.9 |

| SMILES | cytotoxicity at 10 µM [%] |
| --- | --- |
| CN(C)c1ccc(C(=O)N2C[C@@H](CN3CCCCC3)[C@@H](CO)C2)cc1 | -1.72 |
| CC(C)NC(=O)C1CCC2(CCNCC2)C1 (stereo unspecified) | 7.18 |
| O=C(NCC(F)(F)F)c1ccc(-c2ccco2)[nH]c1=O | -21.6 |
| CCCc1noc(C(C)N2CCN(Cc3nc(C)c(C)o3)CC2)n1 (stereo unspecified) | -10.6 |
| COCc1nc(C(=O)NS(=O)(=O)c2ccc(C)c(C)c2)cs1 | -8 |
| O=C(c1cnc(Nc2ccccc2)nc1)N1CCC2(CCNCC2)CC1 | -5.96 |
| Cc1c(C(=O)N2CCCC(C(=O)c3nccn3C)C2)c[nH]c(=O)c1C#N (stereo unspecified) | 5.73 |
| CCOC(=O)c1coc(N2CCC(C(O)CC(C)C)CC2)n1 (stereo unspecified) | 5.78 |
| Cc1cccc(N2CC[C@H]3[C@H](CO[C@@H]3CN(C)Cc3ccco3)C2)n1 | 13.8 |
| CCC1(C)Cc2ccccc2-c2nc(NCCCO)nc(O)c21 (stereo unspecified) | 5.42 |
| CC(C)N1CCC[C@H]1C(=O)NCC1CCN(c2cnn(C)c(=O)c2)CC1 | 4.75 |
| COc1ccc(CN2C[C@H]3CC[C@@H](C2)N(S(C)(=O)=O)C3)cc1 | -5.75 |
| Cc1noc(C)c1NC(=O)NC1CCN(C(=O)OC(C)(C)C)CC1 | 4.77 |
| COCC(NC(=O)NCc1sc(C)nc1C)c1ccco1 (stereo unspecified) | 6.75 |
| COCCNc1ccc(CNCc2cnc3nc(C)cc(C)n23)cc1 | -153 |
| c1ccc(CN2CCc3ncnc(N4CCCC4)c3CC2)nc1 | -8.35 |
| CCc1ncncc1C(=O)NCCNc1ncnc2sccc12 | -5.68 |
| c1cc(CNCC2OCCc3cn(CC4CCOCC4)nc32)ccn1 (stereo unspecified) | 3.68 |
| O=C(Cc1cccnc1)NC1COc2ccccc2C1=O (stereo unspecified) | -3.77 |
| Cc1cc(NC(=O)CN2CCCC(Cn3nc(C)nc3C)C2)n(C)n1 (stereo unspecified) | -9.54 |
| O=C(NCCNc1ncccn1)N1CCc2ccccc2C1 | -5.65 |
| CN(C)C(=O)C1CN(Cc2c[nH]cn2)CCN(C2CCOCC2)C1 (stereo unspecified) | -5.97 |
| CCNS(=O)(=O)c1ccc(C)c(C(=O)N(CCC#N)Cc2ccco2)c1 | 5.44 |

| SMILES | cytotoxicity at 10 µM [%] |
| --- | --- |
| O=C(Cc1cccc(F)c1)NCCNCc1cccnc1 | -1.56 |
| COc1cccc2c1N(Cc1noc(C(C)(C)C)n1)CCC2 | 10.9 |
| CCc1nc(C)c(C(=O)N2CCNCC2C(=O)NCc2ccncc2)o1 (stereo unspecified) | -3.64 |
| Cc1ccccc1-n1cc(CN(C)C[C@@H]2CCCN3CCCC[C@H]23)cn1 | -3.09 |
| CC(=O)N(C)Cc1cncc(C2CCCN2C2CCOCC2)n1 (stereo unspecified) | -5.34 |
| CC(C)Oc1ncnc2c1CCN(Cc1ccoc1)CC2 | 2.56 |
| COC[C@]1(O)CCN(Cc2c[nH]c(CC3CCCC3)n2)CC1(C)C | 17.7 |
| Cc1cccc(C)c1OC1CN(C(=O)C2CCCN(C(=O)N(C)C)C2)C1 (stereo unspecified) | -0.545 |
| C=C(C)CNC1CCCN(Cc2noc(C3CC3)n2)C1 (stereo unspecified) | -4.56 |
| N#Cc1cccnc1OC1CCN(C(=O)NCc2ccccc2)CC1 | 1.38 |
| Cc1cc(C)n(C2CCCN(C(=O)Cc3csc(C)n3)C2)n1 (stereo unspecified) | -10.4 |
| COc1ccc2[nH]cc(C(=O)N3CC[C@H](CO)[C@@H](O)C3)c(=O)c2c1 | 1.26 |
| COc1ccccc1OC1CN(C(=O)Cc2c(C)nc(N)nc2C)C1 | 0.866 |
| O=C(NCCc1coc(-c2ccc(F)cc2)n1)NCC1CCOC1 (stereo unspecified) | -1.94 |
| CCS(=O)(=O)N1CCO[C@H]2[C@H](OCCCn3cccn3)CC[C@@H]21 | -5.04 |
| Cc1occc1C(=O)NCC(=O)N1CCCC(c2ccccc2)CC1 (stereo unspecified) | 6.35 |
| CC(=O)N1CCCn2c(nc(CNS(=O)(=O)C3CC3)cc2=O)C1 | 2.71 |
| CCOC(=O)CC(c1ccc(OC)cc1)c1c(O)n[nH]c1C (stereo unspecified) | -0.244 |
| CC(C)NC(=O)CN1CCC(c2cccc(F)c2)C1 (stereo unspecified) | 0.103 |
| O=C(c1c2c(NCC3CC3)ncnc2n2ccccc12)N1CCOCC1 | 9.82 |
| O=C(NC1CC1)C1CCN(c2snc3ccccc23)CC1 | -5.43 |
| COc1ccsc1C(=O)NCCNc1ccccc1 | -4.15 |
| CCCc1nc(N2CCCC3(CCNC3)C2)c2cnn(C)c2n1 (stereo unspecified) | -47.8 |

| SMILES | cytotoxicity at 10 µM [%] |
| --- | --- |
| Cc1ccc(N2CC3(COCCN(Cc4ccccn4)C3)OCC2=O)s1 (stereo unspecified) | -3.49 |
| N#Cc1cccc(S(=O)(=O)CCN2CCOC2=O)c1 | -2.32 |
| O=c1[nH]cc(N2CCCCCC2)c(=O)[nH]1 | 3.46 |
| CC(C)(CNC1CCCN(Cc2ccccn2)C1)CN1CCOCC1 (stereo unspecified) | 5.91 |
| COCCc1noc(CN2CCOC(CN(C)C)C2)n1 (stereo unspecified) | -1.04 |
| CSCC(CCO)NC(=O)Nc1ccc(Br)cc1 (stereo unspecified) | -12.2 |
| CCn1nc(C)c(CN(Cc2ccccn2)Cc2ccccc2Cl)c1C | 5.17 |
| CCNc1ccnc(N2CCCC(CCOC)(C(=O)O)C2)n1 (stereo unspecified) | 2.84 |
| CN(C)S(=O)(=O)c1ccc(CN2CCC(C(N)=O)CC2)o1 | 0.214 |
| O=c1c(NCc2ccncc2)c(NCC(O)CN2CCOCC2)c1=O (stereo unspecified) | -44 |
| O=C(c1cccc(Cl)c1)N1CC[C@H]2[C@H]1CCN2CC1CC1 | -75 |
| CC(=O)N[C@@H]1Cc2ccccc2[C@H]1Nc1nnc(C2CC2)o1 | -47.1 |
| CCN1CCOC(CNCc2c(Cl)nc3ccccn23)C1 (stereo unspecified) | 0.174 |
| Cc1occc1C(=O)N1CCC2(CCN(Cc3nccs3)CC2)C1 | -5.33 |
| COC(=O)c1cccc(CNC(=O)CC(F)(F)F)c1 | 17.4 |
| Cc1cc(C(=O)N(C)Cc2cnn(C)c2C)n(C)n1 | 8.19 |
| CS(=O)(=O)CCS(=O)(=O)Cc1cc(Cl)c2c(c1)OCCCO2 | -0.0261 |
| CC(=O)NCC(=O)N1Cc2nccn2CC(CN2CCCC2)C1 (stereo unspecified) | 2.34 |
| O=C(O)c1cc(S(=O)(=O)Nc2ccccc2)cc2c1OCCO2 | -9.26 |
